Screening data deposited in PubChem by several laboratories.
Wee1 degr inh: Wee1 degradation inhibitors, primary screen, cell-based, HeLa, Wee1K328M-luciferase, luminescence | HeLa Luc-Wee1K328M stability; 100% = proteasome inhibitor MG132 effect | reporter increase, % at 5 µM | actives 1.2% (n = 220,000) | AID 1321, 2008;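 active means activation above the mean of all tested compounds plus 3 SD, set per screening run, cut at about 8.8% in these data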;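 further: cells exposed to compound for 20 h before luminescence read; 0% = DMSO alone and 100% = MG132 at 30 µM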
HMGR II inh: inhibitors of E. faecalis class II HMGR, primary screen, biochemical, Enterococcus faecalis; purified E. faecalis HMGR, NADPH absorbance 340 nm kinetic; actives 0.41% (n = 190,000); HMG-CoA reductase (Enterococcus faecalis, mvaE); inhibition, % at 10 µM; AID 1066, 2008;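 active means inhibition above a set limit, the median over all tested compounds plus 3 SD, cut at about 9.5% in these data; inconclusive means no clear call, values can overlap the other calls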;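 further: enzyme runs in reverse so mevalonate oxidation gives rising NADPH absorbance; 0% = complete reaction with DMSO and 100% = background rate lacking mevalonate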
RanGTP-Imp inh: inhibitors of RanGTP-importin-beta interaction, primary screen, biochemical, FRET, CFP-Ran, YFP-importin-beta, homogeneous | Ran GTPase (GTP-bound) - importin-beta complex | cell-free CFP-Ran/YFP-importin-beta FRET ratio | inhibition, % (no concentration beside the values) | actives 1.1% (n = 300,000);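 active means more than half of the replicate wells show a fall in the fluorescence ratio signal beyond about 16%, limit read from the data, passing the limit was not always enough; inconclusive means exactly half of the replicate wells pass the set limit; inactive means fewer than half of replicates pass the limit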;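 further: 0% = DMSO wells and 100% = Ran loaded with GDP instead of GTP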
PHOSPHO1 block: PubChem AID 1565; actives 1.1% (n = 290,000); recombinant PHOSPHO1, absorbance phosphatase assay; inhibition, % at 13.3 µM; in the data active means inhibition above about 60%
Runt-CBFb FRET: inhibitors of RUNX1 Runt–CBFb binding, primary screen, biochemical, FRET, Cerulean-Runt, Venus-CBFb, uHTS | Runt-related transcription factor 1 (Homo sapiens) + Core-binding factor subunit beta … | Cerulean-Runt/Venus-CBFb FRET ratio 530/480, 1 h | inhibition, % at 20 µM | actives 0.46% (n = 220,000) | AID 1496, 2009;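 active means inhibition over about 50% at 20 µM in the single-dose screen, limit read from the data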;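 further: 0% = DMSO wells and 100% = excess unlabeled CBFb competitor control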
Target sequence (Q01196 whole entry, looked up): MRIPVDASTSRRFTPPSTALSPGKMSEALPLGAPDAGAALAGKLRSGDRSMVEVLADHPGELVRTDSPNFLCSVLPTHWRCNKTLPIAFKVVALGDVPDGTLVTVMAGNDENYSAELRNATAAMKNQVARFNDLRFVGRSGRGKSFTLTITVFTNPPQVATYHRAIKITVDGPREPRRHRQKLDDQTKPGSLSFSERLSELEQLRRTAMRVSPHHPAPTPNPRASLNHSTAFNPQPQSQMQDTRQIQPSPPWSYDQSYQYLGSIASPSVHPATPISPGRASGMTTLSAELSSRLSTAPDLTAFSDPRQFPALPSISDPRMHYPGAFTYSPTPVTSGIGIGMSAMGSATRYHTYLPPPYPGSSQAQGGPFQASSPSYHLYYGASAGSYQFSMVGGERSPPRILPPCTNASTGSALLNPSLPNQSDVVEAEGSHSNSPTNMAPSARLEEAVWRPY
Target sequence (Q13951 whole entry, looked up): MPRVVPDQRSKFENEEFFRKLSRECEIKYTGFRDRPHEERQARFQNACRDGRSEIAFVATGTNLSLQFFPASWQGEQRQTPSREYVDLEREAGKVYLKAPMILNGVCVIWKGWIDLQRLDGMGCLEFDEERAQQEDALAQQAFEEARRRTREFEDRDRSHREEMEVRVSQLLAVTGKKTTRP
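Assay system: Cerulean-Runt domain / Medium: Tris 50 mM pH 7.5, KCl, K2SO4, 0.01% BSA / Timing: protein complex preformed 1 h, compound exposure 1 h, room temperature, dark / Measured by: FRET, excitation 422 nm, emission at 530 and 480 nm / Evaluation: loss of energy transfer signal / Control set: 5 µM unlabeled CBFb as full-inhibition high control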
Runt-SMMHC FRET: inhibitors of RUNX1 Runt–CBFb-SMMHC binding, primary screen, biochemical, FRET, Cerulean-Runt, Venus-CBFb-SMMHC, uHTS | Runt-related transcription factor 1 (Homo sapiens) + Core-binding factor subunit beta … | actives 0.74% (n = 220,000) | Cerulean-Runt/Venus-CBFb-SMMHC FRET ratio 530/480, 1 h | AID 1434, 2008 | inhibition, % at 20 µM;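 active means mean inhibition across duplicate retests at 20 µM reaching about 50%, limit read from the data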;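 further: 0% = DMSO wells and 100% = wells with excess untagged CBFb-SMMHC; inhibitors lower the FRET ratio by blocking Runt binding to CBFb-SMMHC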
Numbers without * were called inactive; ? = inconclusive; nt = not tested or not shown. Most compounds without a hit are left out; they make up all but 3.4% or so of the library.

SMILES | Wee1 degr inh | HMGR II inh | RanGTP-Imp inh | PHOSPHO1 block | Runt-CBFb FRET | Runt-SMMHC FRET
C=C1CCN([C@@H](Cc2ccccc2)C(=O)NCc2ccc(Cl)cc2)S(=O)(=O)c2ccccc21 | nt | nt | 2 | nt | nt | nt
COc1ccccc1-n1c([S-])c(C(=O)Nc2ccccc2C(F)(F)F)[n+]2ccc(C(=O)NCCO)cc12 | 2 | -2 | 20* | -54 | 6 | 2
CCN(CC)C(=O)C1CCN(S(=O)(=O)c2ccc3c(c2)CCCN3C(=O)C2CCC2)CC1 | nt | nt | -1 | 1 | nt | nt
Cc1ccc(CN(C)C(=O)c2cc(Br)c(Br)s2)o1 | nt | nt | 3 | 32 | nt | nt
CC(C)(C)NC(=O)C(c1ccc(O)cc1)N(C(=O)CCC(=O)Nc1ccccn1)c1ccc(F)cc1 (stereo unspecified) | nt | nt | -3 | 32 | nt | nt
CC(NCC1COc2ccccc2O1)C1COc2ccccc2O1 (stereo unspecified) | nt | nt | 8 | 14 | nt | nt
CCc1ccccc1NC(=O)C1CCN(C(=O)c2ccc([N+](=O)[O-])cc2)CC1 | -1 | 6 | 1 | 46 | 0 | -1
O=C(CN1CCN(Cc2ccccc2)CC1)Nc1ccc(Cl)cc1 | nt | nt | -4 | 27 | nt | nt
Cc1nc(SCC(=O)c2ccccc2)n[nH]1 | 0 | -1 | 1 | 98* | 13 | 8
COc1ccc(S(=O)(=O)NC2CC2)cc1Cl | nt | nt | ? | 8 | nt | nt
O=[N+]([O-])c1ccc(NNC(=S)Nc2ccccc2)cc1 | 1 | 0 | 2 | 86* | 16 | 7
Cc1cnc(NC(=O)Nc2ccc(OCc3ccccc3)cc2)c(Br)c1 | nt | nt | 0 | 33 | nt | nt
CCc1cc2c(SCC(=O)N(CC)c3c(N)n(Cc4ccccc4)c(=O)[nH]c3=O)ncnc2s1 | -2 | -3 | 1 | 68* | -2 | 0
COC(=O)c1[nH]c2ccccc2c1NC(=O)C(C)N1CCN(C(=O)c2ccco2)CC1 (stereo unspecified) | -2 | 1 | -2 | 72* | -1 | 1
CC(=O)C(/C=N/c1ncc(C(F)(F)F)cc1Cl)=C(\C)O | -2 | 0 | 22* | 46 | -1 | -1
CCc1nnc(NC(=O)CSc2nnc(CSc3nc(C)cc(C)n3)o2)s1 | -2 | nt | 2 | 94* | 7 | 5
C/C(=N\OCC(=O)N/N=C/c1ccccc1O)c1cccs1 | -3 | -4 | 1 | -11 | 1 | 4
Cc1ccc(Cn2nc(C)c3cc(C(=O)OCC(N)=O)sc32)cc1 | 9.8* | -1 | 0 | 0 | -3 | 0
O=C(Nc1ccc(CN2CCOCC2)cc1)c1cc2ccccc2o1 | 10* | 0 | 3 | -22 | 3 | 2
COC(=O)c1ccc(/C=N\N2CCN(c3ccccc3)CC2)cc1 | nt | nt | -2 | 36 | nt | nt
NS(=O)(=O)c1ccc(NC(=O)COC(=O)CSc2n[nH]c(-c3ccccc3)n2)cc1 | -2 | -7 | 2 | 71* | 0 | 2
CCOC(=O)c1cc(-c2ccccc2)nc2nc(N(CC)CC)sc12 | nt | nt | 45* | 9 | nt | nt
CC1=CC2=NC(=O)/C(=C\c3cc(C)n(-c4ccccc4)c3C)C(=N)N2O1 | 3 | -10 | -4 | -30 | -1 | -7
CCCCn1c(=NC(=O)c2ccco2)c(C(=O)OCC)cc2c(=O)n3cccc(C)c3nc21 | -2 | nt | 123* | -14 | 10 | 82*
COc1cccc(NC(=O)CCc2c(C)nc3nc(CNC(=O)c4cccc(F)c4)nn3c2C)c1 | nt | nt | -2 | 23 | nt | nt
SMILES | Wee1 degr inh | HMGR II inh | RanGTP-Imp inh | PHOSPHO1 block | Runt-CBFb FRET | Runt-SMMHC FRET
O=c1cc(-c2ccccc2)c2cc(Cl)c(O)c(CN3CCOCC3)c2o1 | 1 | nt | 4 | 16 | -19 | 81
COc1ccccc1CCC(=O)OCC(=O)Nc1cccc(S(=O)(=O)N2CCOCC2)c1 | nt | nt | 2 | nt | nt | nt
COc1ccc(C2CC(=O)c3cnn(-c4nc(C)cc(C)n4)c3C2)cc1 (stereo unspecified) | 0 | -5 | nt | -8 | 0 | 2
Cc1nnsc1C(=O)NNc1c(Cl)cccc1Cl | 9.0* | nt | -2 | 6 | 0 | 5
O=C(C1CC1)N1CCCC(c2ccc(Cl)cc2)=N1 | 6 | 10* | -2 | -33 | 0 | -1
CCS(=O)(=O)N1Cc2ccccc2CC1C(=O)Nc1cccc(C)c1 (stereo unspecified) | 9.9* | -8 | 3 | 11 | -2 | -4
Cc1ccc(NC(=O)N2CCN(C/C=C/c3ccccc3)CC2)cc1 | 0 | 0 | -1 | 42 | 2 | 0
Cc1cc(C)n(-c2nc3ccccc3s2)n1 | -5 | 2 | 1 | 20 | 2 | -1
Cc1ccc(C(=O)NC2(C(Cl)Cl)N=C(c3ccccc3)N=C2N)cc1 (stereo unspecified) | -1 | 9.7* | 4 | 9 | 2 | -5
Nc1cc(C(=O)OCC(=O)NCCCc2ccccc2)ccc1Cl | nt | nt | 3 | 24 | nt | nt
N=c1c(C(=O)NC2CCCCC2)cc2c(=O)n3ccccc3nc2n1CC1CCCO1 (stereo unspecified) | nt | nt | 171* | 37 | nt | nt
Cc1cccc(OCC(=O)NCCNC(=O)c2ccccn2)c1 | nt | nt | 2 | 13 | nt | nt
O=C(CSC1CN(C(c2ccccc2)c2ccccc2)C1)N/N=C/c1ccccc1 | 4 | nt | -2 | 15 | -3 | 0
Cc1cccc(N/C(N)=N/c2nc(CSc3ccc(Cl)cc3)cc(=O)[nH]2)c1 | 11* | nt | 1 | 2 | 2 | 3
COc1ccc(/C=N/c2c(-c3ccco3)nc3ccccn23)cc1OC | 9.0* | 0 | 2 | -19 | -6 | -49
O=C(O)c1ccccc1-c1ccc(/C=C/c2cc(C(F)(F)F)[nH]c(=O)n2)o1 | -4 | -9 | -464 | -64 | 68* | 87*
O=C(NCc1cccnc1)c1cc2ccccc2oc1=O | -2 | 0 | ? | 7 | 4 | -1
CCCCCn1c(=NC(=O)c2ccco2)c(C(=O)OCC)cc2c(=O)n3ccccc3nc21 | 0 | -7 | 137* | 10 | 11 | 42
Cc1cccn2c(=O)c3cc(C(=O)NC4CCCC4)n(C)c3nc12 | nt | nt | -1 | 13 | nt | nt
O=C(O)CCC(=O)N1CCN(c2nc(-c3ccccc3Cl)c3cc(Br)ccc3n2)CC1 | 2 | -8 | 31* | 42 | 36 | 85*
C/C(=N\Nc1cc(C)nc(-c2ccccc2O)n1)c1ccccc1O | 1 | nt | 28* | -6 | 1 | 0
